Results published in ChEMBL document CHEMBL3627695, “1-Benzyl-2-methyl-3-indolylmethylene barbituric acid derivatives: Anti-cancer agents that target nucleophosmin 1 (NPM1)” (Bioorg Med Chem, 2015).
The source made the active and inactive calls. The rule behind the calls is not given here.

What was measured:
NCI-H322M = assay: Anticancer activity against human NCI-H322M cells after 48 hrs by sulforhodamine B assay; type: functional
Method in brief: (§1)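 NCI-60 human tumour cell line panel. Compounds dissolved in DMSO/H2O and tested at five 10-fold dilutions (10⁻⁴ M to 10⁻⁸ M) for 48 hr. GI50 is the molar concentration giving 50% reduction in net cell growth relative to cell numbers on day 0.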

MDA-MB-435 = assay: Anticancer activity against human MDA-MB-435 cells after 48 hrs by sulforhodamine B assay; type: functional; conditions: MDA-MB-435, 48 h; method in brief: as §1
[1] = Anticancer activity against human Hs 578T cells after 48 hrs by sulforhodamine B assay; type: functional; method in brief: as §1
MCF7 = assay: Anticancer activity against human MCF7 cells after 48 hrs by sulforhodamine B assay; type: functional; conditions: MCF7, 48 h; method in brief: as §1
OVCAR-3 = assay: Anticancer activity against human OVCAR3 cells after 48 hrs by sulforhodamine B assay; type: functional; conditions: OVCAR-3, 48 h; method in brief: as §1
A498 = assay: Anticancer activity against human A498 cells after 48 hrs by sulforhodamine B assay; type: functional; conditions: A498, 48 h; method in brief: as §1
UO-31 = assay: Anticancer activity against human UO31 cells after 48 hrs by sulforhodamine B assay; type: functional; conditions: UO-31, 48 h
Method in brief: (§2)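 NCI-60 panel protocol. Compounds were dissolved in DMSO/H2O and tested at five 10-fold concentrations (10⁻⁴ to 10⁻⁸ M) with 48 hr incubation. GI50 is the molar concentration giving a 50% reduction in net cell growth relative to cell numbers on day 0.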

OVCAR-5 = assay: Anticancer activity against human OVCAR5 cells after 48 hrs by sulforhodamine B assay; type: functional; conditions: OVCAR-5, 48 h; method in brief: as §1
OVCAR-8 = assay: Anticancer activity against human OVCAR8 cells after 48 hrs by sulforhodamine B assay; type: functional; conditions: OVCAR-8, 48 h; method in brief: as §1
HL-60(TB) = assay: Anticancer activity against human HL-60(TB) cells after 48 hrs by sulforhodamine B assay; type: functional; conditions: HL-60, 48 h; method in brief: as §1
MDA-MB-468 = assay: Anticancer activity against human MDA-MB-468 cells after 48 hrs by sulforhodamine B assay; type: functional; conditions: MDA-MB-468, 48 h; method in brief: as §1
SN12C = assay: Anticancer activity against human SN12C cells after 48 hrs by sulforhodamine B assay; type: functional; method in brief: as §1
SK-MEL-28 = assay: Anticancer activity against human SK-MEL-28 cells after 48 hrs by sulforhodamine B assay; type: functional; conditions: SK-MEL-28, 48 h; method in brief: as §1
SNB-75 = assay: Anticancer activity against human SNB75 cells after 48 hrs by sulforhodamine B assay; type: functional; conditions: SNB-75, 48 h; method in brief: as §1
[2] = Anticancer activity against human MOLT4 cells after 48 hrs by sulforhodamine B assay; type: functional; conditions: MOLT-4, 48 h; method in brief: as §1
TK-10 = assay: Anticancer activity against human TK10 cells after 48 hrs by sulforhodamine B assay; type: functional; conditions: TK-10, 48 h; method in brief: as §2
HCT-116 = assay: Anticancer activity against human HCT116 cells after 48 hrs by sulforhodamine B assay; type: functional; conditions: HCT-116, 48 h; method in brief: as §1
[3] = Anticancer activity against human RXF393 cells after 48 hrs by sulforhodamine B assay; type: functional; conditions: RXF 393, 48 h; method in brief: as §1
HOP-62 = assay: Anticancer activity against human HOP62 cells after 48 hrs by sulforhodamine B assay; type: functional; conditions: HOP-62, 48 h; method in brief: as §1
[4] = Anticancer activity against human RPMI8226 cells after 48 hrs by sulforhodamine B assay; type: functional; conditions: RPMI-8226, 48 h; method in brief: as §1
OVCAR-4 = assay: Anticancer activity against human OVCAR4 cells after 48 hrs by sulforhodamine B assay; type: functional; conditions: OVCAR-4, 48 h; method in brief: as §1
KM12 = assay: Anticancer activity against human KM12 cells after 48 hrs by sulforhodamine B assay; type: functional; conditions: KM12, 48 h; method in brief: as §1
SNB-19 = assay: Anticancer activity against human SNB19 cells after 48 hrs by sulforhodamine B assay; type: functional; conditions: SNB-19, 48 h; method in brief: as §1
[5] = Anticancer activity against human SF295 cells after 48 hrs by sulforhodamine B assay; type: functional; conditions: SF-295, 48 h; method in brief: as §1
786-0 = assay: Anticancer activity against human 786-0 cells after 48 hrs by sulforhodamine B assay; type: functional; conditions: 786-0, 48 h; method in brief: as §1
DU-145 = assay: Anticancer activity against human DU145 cells after 48 hrs by sulforhodamine B assay; type: functional; conditions: DU-145, 48 h; method in brief: as §1
[6] = Anticancer activity against human COLO205 cells after 48 hrs by sulforhodamine B assay; type: functional; conditions: COLO 205, 48 h; method in brief: as §1
SR = assay: Anticancer activity against human SR cells after 48 hrs by sulforhodamine B assay; type: functional; method in brief: as §2
HCT-15 = assay: Anticancer activity against human HCT15 cells after 48 hrs by sulforhodamine B assay; type: functional; conditions: HCT-15, 48 h; method in brief: as §1
IGROV-1 = assay: Anticancer activity against human IGROV1 cells after 48 hrs by sulforhodamine B assay; type: functional; conditions: IGROV-1, 48 h; method in brief: as §1
BT-549 = assay: Anticancer activity against human BT549 cells after 48 hrs by sulforhodamine B assay; type: functional; conditions: BT-549, 48 h; method in brief: as §1
U-251 = assay: Anticancer activity against human U251 cells after 48 hrs by sulforhodamine B assay; type: functional; conditions: U-251, 48 h; method in brief: as §2
[7] = Anticancer activity against human NCI-ADR-RES cells after 48 hrs by sulforhodamine B assay; type: functional; method in brief: as §1
MDA-MB-231 = assay: Anticancer activity against human MDA-MB-231 cells after 48 hrs by sulforhodamine B assay; type: functional; conditions: MDA-MB-231, 48 h; method in brief: as §1
HT-29 = assay: Anticancer activity against human HT-29 cells after 48 hrs by sulforhodamine B assay; type: functional; conditions: HT-29, 48 h; method in brief: as §1
SK-MEL-2 = assay: Anticancer activity against human SK-MEL-2 cells after 48 hrs by sulforhodamine B assay; type: functional; conditions: SK-MEL-2, 48 h; method in brief: as §1
UACC-257 = assay: Anticancer activity against human UACC257 cells after 48 hrs by sulforhodamine B assay; type: functional; conditions: UACC-257, 48 h; method in brief: as §2
CCRF-CEM = assay: Anticancer activity against human CCRF-CEM cells after 48 hrs by sulforhodamine B assay; type: functional; method in brief: as §1
[8] = Anticancer activity against human LOXIMVI cells after 48 hrs by sulforhodamine B assay; type: functional; conditions: LOX IMVI; method in brief: as §1
SK-MEL-5 = assay: Anticancer activity against human SK-MEL-5 cells after 48 hrs by sulforhodamine B assay; type: functional; conditions: SK-MEL-5, 48 h; method in brief: as §1
SF-268 = assay: Anticancer activity against human SF268 cells after 48 hrs by sulforhodamine B assay; type: functional; conditions: SF-268, 48 h; method in brief: as §1
CAKI-1 = assay: Anticancer activity against human Caki1 cells after 48 hrs by sulforhodamine B assay; type: functional; conditions: CAKI-1, 48 h; method in brief: as §1
NCI-H460 = assay: Anticancer activity against human NCI-H460 cells after 48 hrs by sulforhodamine B assay; type: functional; conditions: NCI-H460, 48 h; method in brief: as §1
[9] = (§3) Anticancer activity against human OCI-AML3 cells expressing mutant NPM1 assessed as apoptosis for 48 hrs by annexin-V and TO-PRO3 staining based flow cytometry; type: functional, cell-based; conditions: OCI-AML-3, 48 h
Method in brief: (§4)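 OCI-AML3 cells (NPM1c+) in logarithmic growth, passaged 2–3 times weekly. Cells were exposed to the indicated compound concentrations for 48 hr, then stained with annexin V and TO-PRO 3. Percent apoptotic cells was read by flow cytometry. AP50 is the concentration at which 50% of cells undergo apoptosis.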

NCI-H226 = assay: Anticancer activity against human NCI-H226 cells after 48 hrs by sulforhodamine B assay; type: functional; conditions: NCI-H226, 48 h; method in brief: as §1
[10] = Anticancer activity against human SF539 cells after 48 hrs by sulforhodamine B assay; type: functional; conditions: SF-539, 48 h; method in brief: as §1
Malme-3M = assay: Anticancer activity against human MALME-3M cells after 48 hrs by sulforhodamine B assay; type: functional; method in brief: as §1
K562 = assay: Anticancer activity against human K562 cells after 48 hrs by sulforhodamine B assay; type: functional; conditions: K562, 48 h; method in brief: as §1
SK-OV-3 = assay: Anticancer activity against human SKOV3 cells after 48 hrs by sulforhodamine B assay; type: functional; conditions: SK-OV-3, 48 h; method in brief: as §1
ACHN = assay: Anticancer activity against human ACHN cells after 48 hrs by sulforhodamine B assay; type: functional; method in brief: as §1
NCI-H522 = assay: Anticancer activity against human NCI-H522 cells after 48 hrs by sulforhodamine B assay; type: functional; conditions: NCI-H522, 48 h; method in brief: as §1
A549 = assay: Anticancer activity against human A549/ATCC cells after 48 hrs by sulforhodamine B assay; type: functional; conditions: A549, 48 h; method in brief: as §1
M14 = assay: Anticancer activity against human M14 cells after 48 hrs by sulforhodamine B assay; type: functional; conditions: M14, 48 h; method in brief: as §1
[11] = Anticancer activity against human HCC2998 cells after 48 hrs by sulforhodamine B assay; type: functional; conditions: HCC 2998, 48 h; method in brief: as §1
SW-620 = assay: Anticancer activity against human SW620 cells after 48 hrs by sulforhodamine B assay; type: functional; conditions: SW-620, 48 h; method in brief: as §2
T47D = assay: Anticancer activity against human T47D cells after 48 hrs by sulforhodamine B assay; type: functional; method in brief: as §2
[12] = Anticancer activity against human HOP92 cells after 48 hrs by sulforhodamine B assay; type: functional; conditions: HOP-92, 48 h; method in brief: as §1
OCI-AML-3 = assay: as §3; type: functional, cell-based; method in brief: as §4

`Cc1c(C=C2C(=O)NC(=S)NC2=O)c2ccccc2n1Cc1ccc(C#N)cc1` showed a GI50 (NCI-H322M) of 1930 nM, a GI50 (MDA-MB-435) of 1490 nM and a GI50 [1] of 1220 nM. It also gave a GI50 (MCF7) of 1280 nM, a GI50 (OVCAR-3) of 1580 nM and a GI50 (A498) of 220 nM. The GI50 (UO-31) was 1460 nM, the GI50 (OVCAR-5) was 1840 nM and the GI50 (OVCAR-8) was 1320 nM. It also gave a GI50 (HL-60(TB)) of 1080 nM, a GI50 (MDA-MB-468) of 380 nM and a GI50 (SN12C) of 1400 nM. It also gave a GI50 (SK-MEL-28) of 2080 nM, a GI50 (SNB-75) of 2040 nM and a GI50 [2] of 1820 nM. The GI50 (TK-10) was 1370 nM, the GI50 (HCT-116) was 1290 nM and the GI50 [3] was 1530 nM. For the same compound, the GI50 (HOP-62) was 1960 nM, the GI50 [4] was 570 nM and the GI50 (OVCAR-4) was 1590 nM. The GI50 (KM12) was 1740 nM, the GI50 (SNB-19) was 1770 nM and the GI50 [5] was 1880 nM. The GI50 (786-0) was 1760 nM, the GI50 (DU-145) was 1710 nM and the GI50 [6] was 1730 nM. It also gave a GI50 (SR) of 560 nM, a GI50 (HCT-15) of 1740 nM and a GI50 (IGROV-1) of 1610 nM. The GI50 (BT-549) was 1870 nM, the GI50 (U-251) was 1610 nM and the GI50 [7] was 3830 nM. For the same compound, the GI50 (MDA-MB-231) was 1640 nM, the GI50 (HT-29) was 1760 nM and the GI50 (SK-MEL-2) was 2170 nM. It also gave a GI50 (UACC-257) of 1670 nM, a GI50 (CCRF-CEM) of 840 nM and a GI50 [8] of 900 nM. It also gave a GI50 (SK-MEL-5) of 1840 nM, a GI50 (SF-268) of 1600 nM and a GI50 (CAKI-1) of 2210 nM. The GI50 (NCI-H460) was 2010 nM, the AC50 [9] was 2720 nM and the GI50 (NCI-H226) was 1790 nM. For the same compound, the GI50 [10] was 1290 nM, the GI50 (Malme-3M) was 2500 nM and the GI50 (K562) was 1770 nM. For the same compound, the GI50 (SK-OV-3) was 2980 nM, the GI50 (ACHN) was 1700 nM and the GI50 (NCI-H522) was 1750 nM. It also gave a GI50 (A549) of 2480 nM, a GI50 (M14) of 1610 nM and a GI50 [11] of 1790 nM. The GI50 (SW-620) was 1360 nM, the GI50 (T47D) was 2540 nM and the GI50 [12] was 1280 nM.

In the case of `N#Cc1ccc(Cn2cc(C=C3C(=O)NC(=O)NC3=O)c3ccccc32)cc1`, the AC50 [9] is reported as over 20000 nM.

For `Cc1c(C=C2C(=O)NC(=O)NC2=O)c2ccccc2n1Cc1ccc(Br)cc1`, the Activity (OCI-AML-3) was “inactive”.

For `COC(=O)c1ccc(Cn2c(C)c(C=C3C(=O)NC(=O)NC3=O)c3ccccc32)cc1`, the Activity (OCI-AML-3) was “inactive”.

With `Cc1c(C=C2C(=O)NC(=O)NC2=O)c2ccccc2n1Cc1ccc(C#N)cc1` the Activity (OCI-AML-3) was “inactive”.
